Here are results for 29 compounds from ChEMBL document CHEMBL1127464, “Inhibitors of HIV-1 proteinase containing 2-heterosubstituted 4-amino-3-hydroxy-5-phenylpentanoic acid: synthesis, enzyme inhibition, and antiviral activity” (J Med Chem, 1994).

Test [1] has as its system Human immunodeficiency virus 1. Description: Antiviral activity by observing cytopathic effect induced by HIV-1 strain IIIB in de novo infected MT-4 cells. Type of test: functional, organism-based. Conditions: Human immunodeficiency virus 1, MT4.
The target in test [2] is Human immunodeficiency virus type 1 protease (Human immunodeficiency virus 1, UniProt Q72874). Description: Inhibitory constant against HIV-1 protease. An outline of the steps: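 HIV-1 proteinase expressed in E. coli JM 105 and purified to homogeneity. Initial rates were taken from the absorbance decrease at 298 nm. IC50 came from a fit of the initial velocities. Ki was derived from IC50 accounting for enzyme, substrate and Km. Mean of two determinations.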

In the case of `CC(C)[C@H](NC(=O)CCCCCN)C(=O)N[C@@H](Cc1ccccc1)[C@@H](O)[C@@H](NCc1ccccc1)C(=O)N[C@H](C(=O)NCc1ccccc1)C(C)C`, the IC50 (commonly the concentration that inhibits the measured activity by half) in test [1] was greater than 3000 nM. For the same compound, the affinity in test [2] corresponds to a Ki of 33 nM.

On to `CC(C)[C@H](NC(=O)OCc1ccccc1)C(=O)N[C@@H](Cc1ccccc1)[C@@H](O)[C@@H](NCc1cccc2ccccc12)C(=O)N[C@H](C(=O)NCc1ccccc1)C(C)C`, for which the 50% inhibitory concentration (IC50) in test [1] was greater than 3000 nM. Further, the affinity in test [2], expressed as Ki, was 26 nM.

On to `CC(C)[C@H](NC(=O)[C@H](NCc1ccccc1)[C@H](O)[C@H](Cc1ccccc1)NC(=O)[C@H](Cc1c[nH]c2ccccc12)NC(=O)OCc1ccccc1)C(=O)NCc1ccccc1`, for which the IC50 in test [1] was greater than 3000 nM. The Ki (in general, a dissociation constant, usually derived from enzyme kinetics or from competition with a known ligand) in test [2] was determined as 200 nM.

`CC(C)[C@H](NC(=O)OCc1ccccc1)C(=O)N[C@@H](Cc1ccccc1)[C@@H](O)[C@@H](NCc1ccc(Cl)cc1)C(=O)N[C@H](C(=O)NCc1ccccc1)C(C)C`: the IC50 in test [1] came to 400 nM. In addition, affinity in test [2] was put at a Ki of 17 nM.

`CC(C)[C@H](NC(=O)OCc1ccccc1)C(=O)N[C@@H](Cc1ccccc1)[C@@H](O)[C@@H](NCc1ccccc1)C(=O)N[C@H](C(=O)NC(C)(C)C)C(C)C` gave an IC50 in test [1] greater than 3000 nM. In test [2], this compound came in with a Ki of 72 nM.

On to `CC(C)[C@H](NC(=O)OCc1ccccc1)C(=O)N[C@@H](Cc1ccccc1)[C@@H](O)[C@@H](NCc1ccccc1)C(=O)N[C@H](C(=O)NCc1ccccn1)C(C)C`, for which the IC50 in test [1] came to 1140 nM. In test [2], this compound registered a Ki of 12 nM.

On to `CCCCN[C@@H](C(=O)N[C@H](C(=O)NCc1ccccc1)C(C)C)[C@H](O)[C@H](Cc1ccccc1)NC(=O)[C@@H](NC(=O)OCc1ccccc1)C(C)C`, for which the IC50 in test [1] is greater than 3000 nM. The compound also returned a Ki in test [2] of 23 nM.

`CC(C)[C@H](NC(=O)OCc1ccccc1)C(=O)N[C@@H](Cc1ccccc1)[C@@H](O)[C@@H](NCc1ccccc1)C(=O)N[C@@H](CC(N)=O)C(=O)NCc1ccccc1`: in test [1], the IC50 was greater than 3000 nM. In addition, the Ki in test [2] worked out at 42 nM.

`CC(C)[C@H](NC(=O)OCc1ccccc1)C(=O)N[C@@H](Cc1ccccc1)[C@@H](O)[C@@H](NCCc1ccccc1)C(=O)N[C@H](C(=O)NCc1ccccc1)C(C)C`: the IC50 in test [1] was greater than 3000 nM. The affinity in test [2] corresponds to a Ki of 34 nM.

In turn, `CC(C)[C@H](NC(=O)[C@H](NCc1ccccc1)[C@H](O)[C@H](Cc1ccccc1)NC(=O)[C@@H](NC(=O)OCc1ccccc1)c1ccccc1)C(=O)NCc1ccccc1` yielded an IC50 in test [1] greater than 3000 nM. In test [2], this compound returned a Ki of 51 nM.

Consider `CC(C)[C@H](NC(=O)OCc1ccccc1)C(=O)N[C@@H](Cc1ccccc1)[C@@H](O)[C@@H](NC1CCCCC1)C(=O)N[C@H](C(=O)NCc1ccccc1)C(C)C`, for which, in test [1], the midpoint of inhibition, the IC50, lay at 940 nM. The compound also gave a Ki in test [2] of 33.5 nM.

With `CC(C)[C@H](NC(=O)OCc1ccccc1)C(=O)N[C@@H](Cc1ccccc1)[C@@H](O)[C@@H](NCc1ccccc1)C(=O)N[C@H](C(=O)NCCc1c[nH]c2ccccc12)C(C)C`, the IC50 in test [1] is greater than 3000 nM. The same compound showed a Ki in test [2] of 10.6 nM.

On to `CC(C)[C@H](NC(=O)OCc1ccccn1)C(=O)N[C@@H](Cc1ccccc1)[C@@H](O)[C@@H](NCc1ccccc1)C(=O)N[C@H](C(=O)NCc1ccccc1)C(C)C`, for which, in test [1], it took 350 nM to reach half-maximal inhibition (IC50). This compound also returned a Ki in test [2] of 8.6 nM.

Consider `CC[C@H](C)[C@H](NC(=O)[C@H](NCc1ccccc1)[C@H](O)[C@H](Cc1ccccc1)NC(=O)[C@@H](NC(=O)OCc1ccccc1)C(C)C)C(=O)NCc1ccccc1`, for which the IC50 in test [1] was greater than 3000 nM. For the same compound, the Ki in test [2] was greater than 3000 nM.

As for `CC[C@@H](C)[C@H](NC(=O)OCc1ccccc1)C(=O)N[C@@H](Cc1ccccc1)[C@@H](O)[C@@H](NCc1ccccc1)C(=O)N[C@H](C(=O)NCc1ccccc1)C(C)C`, the IC50 in test [1] is greater than 3000 nM. The same compound returned a Ki in test [2] of 8.3 nM.

In test [1], `CCOC(=O)[C@@H](NC(=O)[C@H](NCc1ccccc1)[C@H](O)[C@H](Cc1ccccc1)NC(=O)[C@@H](NC(=O)OCc1ccccc1)C(C)C)C(C)C` came in with an IC50 greater than 3000 nM. For the same compound, the Ki in test [2] was 1200 nM.

In test [1], `CC(C)[C@H](NC(=O)[C@H](NCc1ccccc1)[C@H](O)[C@H](Cc1ccccc1)NC(=O)[C@H](Cc1cnc[nH]1)NC(=O)OCc1ccccc1)C(=O)NCc1ccccc1` gave a concentration for half-maximal inhibition (IC50) greater than 3000 nM. The affinity in test [2], expressed as Ki, was 29 nM.

In test [1], `CC(C)[C@H](NC(=O)[C@H](NCc1ccccc1)[C@H](O)[C@H](Cc1ccccc1)NC(=O)[C@@H](NC(=O)N(C)Cc1nc2ccccc2[nH]1)C(C)C)C(=O)NCc1ccccc1` returned an IC50 of 270 nM. Further, the affinity in test [2], expressed as Ki, was 10.2 nM.

Take `CC(C)[C@H](NC(=O)OCc1ccccc1)C(=O)N[C@@H](Cc1ccccc1)[C@@H](O)[C@@H](NCCc1ccccn1)C(=O)N[C@H](C(=O)NCc1ccccc1)C(C)C`: in test [1], the half-inhibitory concentration (IC50) is greater than 3000 nM. This compound showed a Ki in test [2] of 200 nM.

On to `CC(C)[C@H](NC(=O)[C@H](NCc1ccccc1)[C@H](O)[C@H](Cc1ccccc1)NC(=O)[C@H](CO)NC(=O)OCc1ccccc1)C(=O)NCc1ccccc1`, for which, in test [1], it took 2500 nM to reach half-maximal inhibition (IC50). Also, the Ki in test [2] worked out at 153 nM.

In test [1], `CC(C)[C@H](NC(=O)[C@H](NCc1ccccc1)[C@H](O)[C@H](Cc1ccccc1)NC(=O)[C@H](CCC(N)=O)NC(=O)OCc1ccccc1)C(=O)NCc1ccccc1` came in with a half-inhibitory concentration (IC50) of 2000 nM. This compound also yielded an inhibition constant (Ki) in test [2] of 45 nM.

With `CC(C)[C@H](NC(=O)OCc1ccccc1)C(=O)N[C@@H](Cc1ccccc1)[C@@H](O)[C@@H](NCc1ccc(Br)cc1)C(=O)N[C@H](C(=O)NCc1ccccc1)C(C)C`, in test [1], it took 350 nM to reach half-maximal inhibition (IC50). In test [2], this compound registered a Ki of 23 nM.

In the case of `CC(C)C[C@H](NC(=O)OCc1ccccc1)C(=O)N[C@@H](Cc1ccccc1)[C@@H](O)[C@@H](NCc1ccccc1)C(=O)N[C@H](C(=O)NCc1ccccc1)C(C)C`, the IC50 in test [1] was greater than 3000 nM. In test [2], this compound had a Ki of 65 nM.

Consider `CC(C)[C@H](NC(=O)[C@H](NCc1ccccc1)[C@H](O)[C@H](Cc1ccccc1)NC(=O)[C@H](CC(N)=O)NC(=O)OCc1ccccc1)C(=O)NCc1ccccc1`, for which the midpoint of inhibition in test [1], the IC50, lay at 1010 nM. The affinity in test [2], expressed as Ki, was 10.4 nM.

Turning to `CC(C)[C@H](NC(=O)OCc1ccccc1)C(=O)N[C@@H](Cc1ccccc1)[C@@H](O)[C@@H](Nc1ccccc1)C(=O)N[C@H](C(=O)NCc1ccccc1)C(C)C`, the IC50 in test [1] came out at 1340 nM. This compound also yielded a Ki in test [2] of 6.9 nM.

Compound `CC(C)[C@H](NC(=O)OCc1ccccc1)C(=O)N[C@@H](Cc1ccccc1)[C@@H](O)[C@@H](NCc1ccccc1)C(=O)N[C@H](C(=O)OCc1nc2ccccc2[nH]1)C(C)C` yielded an IC50 in test [1] greater than 3000 nM. In addition, the affinity in test [2], expressed as Ki, was 29 nM.

As for `CC[C@H](NC(=O)OCc1ccccc1)C(=O)N[C@@H](Cc1ccccc1)[C@@H](O)[C@@H](NCc1ccccc1)C(=O)N[C@H](C(=O)NCc1ccccc1)C(C)C`, 2000 nM corresponded to half-maximal inhibition in test [1] (IC50). The same compound registered a Ki in test [2] of 17.1 nM.

`CC(C)[C@H](NC(=O)OCc1ccccc1)C(=O)N[C@@H](Cc1ccccc1)[C@@H](O)[C@@H](SCc1ccccc1)C(=O)N[C@H](C(=O)NCc1ccccc1)C(C)C` had an IC50 in test [1] of 330 nM. This compound also had an inhibition constant Ki in test [2] of 10 nM.

Turning to `CC(C)[C@H](NC(=O)OCc1ccccc1)C(=O)N[C@@H](Cc1ccccc1)[C@@H](O)[C@@H](NCc1ccccc1)C(=O)N[C@@H](C(=O)NCc1ccccc1)C(C)(C)C.CC(C)[C@H](NC(=O)OCc1ccccc1)C(=O)N[C@@H](Cc1ccccc1)[C@@H](O)[C@@H](NCc1ccccc1)C(=O)N[C@H](C(=O)NCc1ccccc1)C(C)(C)C` (stereo in doubt; 32(5:1)), the Ki in test [2] came to 20 nM.
